Laboratory results published in PMC7611345 (Clinical cancer research : an official journal of the …, 2020).
Entries after “also recorded” stand apart in the source; their conditions may differ.

Columns and labels:
advanced solid tumors = assay: Clinical efficacy; format: in vivo, human; settings: all dose levels
Method in brief: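 Patients with metastatic solid tumors who had already received standard-of-care treatment took oral test compound three days a week (Mon-Wed-Fri) in 28-day cycles. Cohorts received flat doses from 5 to 300 mg, and one further cohort used intra-patient escalation from 120 to 180 to 240 mg.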

AKT1 = settings: cited from earlier work
[1] = format: in vivo; settings: human, plasma, oral
[2] = test system: p-GSK3β in platelet-rich plasma; assay: p-GSK3β; format: in vivo, human
Method in brief: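 Blood was sampled at baseline and at 2, 6, 24 and 48 h after the run-in dose and after the cycle 2, day 1 dose. Platelet-rich plasma was prepared, and GSK3β Ser9 phosphorylation was measured by MSD electrochemiluminescent immunoassay. Results were expressed as percent of baseline, normalized to total GSK3β, and compared with predose by Dunnett's test.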

ROCK 2 = settings: cited from earlier work
p-MLC2 in tumor biopsies = assay: p-MLC2 in paired tumor biopsies by immunohistochemistry; format: in vivo, human; settings: 180 mg dose level, 5 paired biopsies
Method in brief: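 Fresh tumor biopsies were taken before and after treatment at 180 mg. Four-μm sections were heated at 60 °C for 20 min and retrieved in Tris pH 9 at 110 °C for 6 min. Staining used primary antibody 40 min at RT, biotinylated secondary 1:200, ABC-HRP amplification, VIP substrate and hematoxylin counterstain. Positive-cell detection used intensity scores 0–3, with a random-trees classifier separating tumor from stroma.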

[3] = test system: patients with solid tumors; assay: First-in-human phase I dose escalation: safety and tolerability; format: in vivo
Method in brief: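 The design was a rolling-six dose escalation across 5–300 mg in 8 cohorts, starting with a single run-in dose 7 days before cycle 1. Dosing was oral, Mon-Wed-Fri, in 28-day cycles. An added cohort escalated within each patient: one week at 120 mg, then 180 mg, then 240 mg during cycle 1. Toxicity was assessed weekly. Patients with hypertension on medication or abnormal fasting glucose were excluded.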

AKT2 = settings: cited from earlier work
ROCK I = settings: cited from earlier work
AKT3 = settings: cited from earlier work
[4] = test system: p-cofilin in tumor biopsies; assay: p-cofilin in pre- and post-treatment tumor biopsies, Protein Simple WES assay; format: in vivo, human; settings: 8 pre- and post-treatment biopsies
Method in brief: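 Tumor biopsies were taken pre-dose and 24 h post-dose (cycle 1 day 15 or cycle 2 day 1) at 180 mg given thrice weekly. Phospho- and total cofilin were measured by capillary immunoassay (WES), normalized to GAPDH, and quantified as the area under the chemiluminescence peak. Phospho-cofilin was expressed as percent of pre-dose level.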

[5] = Cohort 9 120-180-240 mg (n=7), grade 1

NC[C@@](O)(c1ccc(Cl)cc1)c1ccc(-c2cn[nH]c2)cc1 [AT13148]
tumor response (advanced solid tumors): No complete or partial responses; also recorded: no clinical responses
IC50 (AKT1): 0.038 µM
half-life [1]: 14.4 to 32.2 h
AUC ([1]; 180 mg): 13.4 µM·h
Cmax ([1]; 180 mg): 383 nM
change of p-GSK3β levels in platelet-rich plasma vs predose ([2]; 300 mg, 2 - 6 hrs (legend: 2 - 24 hrs) after treatment, Dunnett's test): statistically significant reduction; also recorded: reduced; also recorded: transient reduction
change of p-GSK3β levels in platelet-rich plasma vs predose ([2]; doses lower than 300 mg): not significant
IC50 (ROCK 2): 0.004 µM
paired biopsies with reduction of p-MLC2 (H scores) post-treatment (p-MLC2 in tumor biopsies): 1/5
dose-limiting toxicity ([3]; 180 mg): skin rash; also recorded: maculopapular rash
dose-limiting toxicities ([3]; 240 mg): pneumonitis and elevated liver enzymes; also recorded: elevated transaminases and pneumonitis
dose-limiting toxicity ([3]; 300 mg): hypotension
most common (treatment related) side effects ([3]; 5 - 300 mg): fatigue, nausea, headaches and hypotension; also recorded: hypotension, nausea, headache and fatigue
Anorexia, No. subjects ([3]; Cohort 1 5 mg (n=4), grade 1): 1
Nausea, No. subjects ([3]; Cohort 1 5 mg (n=4), grade 1): 1
Fatigue, No. subjects ([3]; Cohort 1 5 mg (n=4), grade 2): 1
Hypotension, No. subjects ([3]; Cohort 2 10 mg (n=5), grade 1): 1
Flushing, No. subjects ([3]; Cohort 8 300 mg (n=5), grade 1): 1
Headache, No. subjects ([3]; Cohort 8 300 mg (n=5), grade 1): 3
Nausea, No. subjects ([3]; Cohort 8 300 mg (n=5), grade 1): 2
Vomiting, No. subjects ([3]; Cohort 8 300 mg (n=5), grade 1): 1
Anorexia, No. subjects [3, 5]: 2
Diarrhea, No. subjects [3, 5]: 2
Fatigue, No. subjects [3, 5]: 2
Hypotension, No. subjects [3, 5]: 2
Nausea, No. subjects [3, 5]: 4
Vomiting, No. subjects [3, 5]: 1
Fatigue, No. subjects ([3]; Cohort 9 120-180-240 mg (n=7), grade 2): 2
DLTs reported ([3]; Cohort 9 intra-patient dose escalation 120-180-240 mg): two DLTs (grade 3 pneumonitis at 240 mg and grade 3 rash at 180 mg)
Anorexia, Total No. subjects ([3]; all cohorts (n = 51)): 7 (13.7%)
Diarrhea, Total No. subjects ([3]; all cohorts (n = 51)): 7 (13.7%)
Fatigue, Total No. subjects ([3]; all cohorts (n = 51)): 9 (17.6%)
Flushing, Total No. subjects ([3]; all cohorts (n = 51)): 6 (11.8%)
Headache, Total No. subjects ([3]; all cohorts (n = 51)): 12 (23.5%)
Hypotension, Total No. subjects ([3]; all cohorts (n = 51)): 20 (39.2%)
Nausea, Total No. subjects ([3]; all cohorts (n = 51)): 15 (29.4%)
Vomiting, Total No. subjects ([3]; all cohorts (n = 51)): 7 (13.7%)
dose-limiting toxicities ([3]; dose doubling from 5 - 160 mg): no dose-limiting toxicities reported
time of occurrence of hypotension after dosing ([3]; in vivo): ≤ 8 h
maximally tolerated dose ([3]; orally on days 1, 3 and 5 of each week, 28-day cycles): 180 mg
IC50 (AKT2): 0.402 µM
IC50 (ROCK I): 0.006 µM
IC50 (AKT3): 0.05 µM
post-treatment biopsies showing a reduction of p-cofilin ([4]; 180 mg dose level): 5/8
post-treatment biopsies with ≥50% (>50%) reduction of p-cofilin ([4]; 180 mg thrice a week): 3/8
